Experimental data as given in ChEMBL document CHEMBL5678801, “A benzothiophene inhibitor of mitogen-activated protein kinase-activated protein kinase 2 inhibits tumor necrosis factor alpha production and has oral anti-inflammatory efficacy in acute and chronic models of inflammation” (J Pharmacol Exp Ther, 2010).

Legend:
[1] = Antiinflammatory activity in human PBMC cells assessed as inhibition of LPS induced IL-6 production preincubated for 1 hr followed by LPS stimulation and measured after 16 hrs by MSD analysis; type: functional, cell-based
In short: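 Human PBMCs were pretreated with compound for 1 h (<1% DMSO final), then stimulated with LPS 100 ng/ml at 37°C. Cytokines in culture media were read by MSD 4-plex: TNFα at 4 h; IL-1β, IL-6 and IL-8 at 16 h. Data are means ±S.E.M. of two independent experiments in duplicate, three donors. IC50 by 4-parameter nonlinear regression.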

[2] = target: T1, Serine/threonine-protein kinase BRSK2 (Homo sapiens, UniProt Q8IWQ3); experiment: Inhibition of BrSK2 (unknown origin)
T1 sequence (Q8IWQ3 whole entry): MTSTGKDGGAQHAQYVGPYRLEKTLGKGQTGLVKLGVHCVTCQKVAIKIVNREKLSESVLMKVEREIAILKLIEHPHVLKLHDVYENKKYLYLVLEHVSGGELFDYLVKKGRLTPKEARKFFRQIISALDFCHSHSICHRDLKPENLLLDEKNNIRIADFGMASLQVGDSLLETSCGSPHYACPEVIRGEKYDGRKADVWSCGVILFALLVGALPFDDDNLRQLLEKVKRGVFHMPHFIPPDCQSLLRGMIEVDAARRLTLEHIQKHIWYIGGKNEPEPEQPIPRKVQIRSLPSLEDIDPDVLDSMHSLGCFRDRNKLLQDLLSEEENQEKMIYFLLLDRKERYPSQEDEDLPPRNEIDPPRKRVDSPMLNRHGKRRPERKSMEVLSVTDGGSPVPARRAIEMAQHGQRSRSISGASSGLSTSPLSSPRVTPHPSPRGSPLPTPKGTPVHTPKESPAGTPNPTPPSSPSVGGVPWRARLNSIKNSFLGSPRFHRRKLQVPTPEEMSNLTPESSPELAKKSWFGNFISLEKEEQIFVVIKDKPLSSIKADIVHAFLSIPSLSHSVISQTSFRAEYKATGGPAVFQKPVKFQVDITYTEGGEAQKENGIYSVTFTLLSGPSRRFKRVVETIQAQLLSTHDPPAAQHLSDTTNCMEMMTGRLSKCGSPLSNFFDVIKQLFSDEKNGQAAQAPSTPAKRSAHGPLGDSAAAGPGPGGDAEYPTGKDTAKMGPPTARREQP
In short: (§1)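 Kinase panel: 200 kinases were first screened at 1 μM inhibitor for percent inhibition. Those above 50% inhibition were then titrated for IC50. MgATP was fixed at the Km(app) determined for each enzyme.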

[3] = Inhibition of IL-6 production in LPS induced human Whole blood cell preincubated with compound for 1 hr followed by LPS induction and measured after 16 hrs; type: functional, cell-based
In short: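 Human whole blood was stimulated ex vivo with LPS 100 ng/ml. Plasma cytokines were read by MSD 4-plex: TNFα at 4 h; IL-1β, IL-6 and IL-8 at 16 h. Data are means ±S.E.M. of two independent experiments in duplicate, three donors. IC50 by 4-parameter nonlinear regression.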

[4] = target: MAP kinase-interacting serine/threonine-protein kinase 2 (Homo sapiens, UniProt Q9HBH9); experiment: Inhibition of recombinant MNK2 (unknown origin) using KKKALSRQLSVAA as substrate incubated for 1 hr followed by substrate addition in presence of ATP
In short: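 Recombinant MAPKAP kinase was first activated with activated p38α (1:50 molar ratio) and 250 μM ATP for 1 hr at 30°C. Activity was then assayed at Km(app) MgATP by ion-exchange separation of 33P-labeled product peptide. IC50 was taken from duplicate experiments.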

[5] = Inhibition of recombinant RSK1/2/3/4 (unknown origin) using KKKALSRQLSVAA as substrate incubated for 1 hr followed by substrate addition in presence of ATP; design: species or system Homo sapiens
In short: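 MAPKAP family kinases were activated by p38α (1:50 molar, 250 μM ATP, 1 h, 30°C). Assays ran in 20 mM HEPES pH 7.5, 10 mM MgCl2, 1 mM DTT, 0.01% BSA, 0.0005% Tween-20, at MgATP fixed at each enzyme's Km(app). The 33P-labelled product peptide was separated by ion exchange. Duplicate experiments. MSK1 (367-802) and MSK2 (351-772) were N-terminal 6xHis constructs from Sf9 cells.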

[6] = Inhibition of MK2 activity in LPS induced human Whole blood cell preincubated with compound for 1 hr followed by LPS induction and measured after 30 mins by Dissociation enhanced lanthanide fluoro-immuno assay; type: functional, cell-based
In short: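 Whole blood was stimulated with LPS 100 ng/ml for 30 min. Phospho-Ser82 HSP27 and total HSP27 in lysates were read by DELFIA immunoassay.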

[7] = target: MAP kinase-activated protein kinase 3 (Homo sapiens, UniProt Q16644); experiment: Inhibition of recombinant MK3 (unknown origin) expressed in Escherichia coli using KKKALSRQLSVAA as substrate incubated for 1 hr followed by substrate addition in presence of ATP
In short: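 Recombinant kinase first activated with activated p38α (1:50 molar ratio) and 250 μM ATP for 1 hr at 30°C. Activity measured by 33P-labelled product peptide, separated by ion exchange. MgATP fixed at the Km(app) determined for each enzyme. IC50 values from duplicate experiments.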

[8] = Inhibition of CaMK II (unknown origin); design: species or system Homo sapiens
[9] = Plasma concentration in po dosed LPS-induced Lewis rat model at ED50 concentration measured after 5.5 hrs of initial dose by LC-MS/MS analysis; type: ADME, organism-based
In short: (§2)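 Male Lewis rats (225-250 g, 5 per group) were fasted 18 h, then dosed orally at 0.2-60 mg/kg as a suspension in 0.5% methylcellulose/0.025% Tween 20. LPS 1 mg/kg was given i.v. 4 h later. Blood was taken by cardiac puncture 90 min after LPS. Serum TNFα was read by ELISA and drug by LC-MS/MS, three independent experiments. 4-parameter fit. Unbound values were corrected with measured rat plasma protein binding.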

Rattus norvegicus = experiment: Antiinflammatory activity in acute LPS induced TNF-alpha production in Lewis rat model administered via oral dose pretreated for 4 hrs followed by LPS stimulation and measured after 90 mins […]; type: functional; conditions: 5.5 h, time 330 min; in short: as §2
[10] = Cmax in chronic SCW-induced arthritis Lewis rat model plasma at ED50 concentration; type: ADME, cell-free
In short: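 Female Lewis rats (125-140 g) received a single i.p. streptococcal cell wall injection. Animals showing the acute phase were pooled, 4-8 per group over three experiments. Dosing was oral gavage b.i.d., days 10-21, in methylcellulose-Tween-20 vehicle. Hind paw volume was read by displacement plethysmometer on day 21, as % inhibition of swelling. Plasma was sampled up to 11 h after the last dose, 3 rats per dose. ED values came from fitted curves.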

[11] = target: Receptor-interacting serine/threonine-protein kinase 2 (Homo sapiens, UniProt O43353); experiment: Inhibition of RIPK2 (unknown origin); in short: as §1
Sequence of Receptor-interacting serine/threonine-protein kinase 2 (O43353 whole entry): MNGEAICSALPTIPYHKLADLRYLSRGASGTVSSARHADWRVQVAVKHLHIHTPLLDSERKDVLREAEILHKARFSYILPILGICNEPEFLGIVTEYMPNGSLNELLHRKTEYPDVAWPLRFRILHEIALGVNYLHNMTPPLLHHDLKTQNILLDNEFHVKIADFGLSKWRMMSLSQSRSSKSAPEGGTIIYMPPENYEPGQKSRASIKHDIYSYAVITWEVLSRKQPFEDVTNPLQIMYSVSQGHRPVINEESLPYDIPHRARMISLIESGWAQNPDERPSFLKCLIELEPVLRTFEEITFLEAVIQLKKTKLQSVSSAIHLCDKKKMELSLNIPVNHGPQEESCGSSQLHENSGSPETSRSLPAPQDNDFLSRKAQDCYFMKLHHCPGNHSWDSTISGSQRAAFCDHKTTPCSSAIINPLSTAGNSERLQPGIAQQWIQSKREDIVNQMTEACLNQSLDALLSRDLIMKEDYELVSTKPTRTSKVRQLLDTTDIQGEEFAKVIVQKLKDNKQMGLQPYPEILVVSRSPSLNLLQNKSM

Sequence of MAP kinase-interacting serine/threonine-protein kinase 2 (Q9HBH9 whole entry): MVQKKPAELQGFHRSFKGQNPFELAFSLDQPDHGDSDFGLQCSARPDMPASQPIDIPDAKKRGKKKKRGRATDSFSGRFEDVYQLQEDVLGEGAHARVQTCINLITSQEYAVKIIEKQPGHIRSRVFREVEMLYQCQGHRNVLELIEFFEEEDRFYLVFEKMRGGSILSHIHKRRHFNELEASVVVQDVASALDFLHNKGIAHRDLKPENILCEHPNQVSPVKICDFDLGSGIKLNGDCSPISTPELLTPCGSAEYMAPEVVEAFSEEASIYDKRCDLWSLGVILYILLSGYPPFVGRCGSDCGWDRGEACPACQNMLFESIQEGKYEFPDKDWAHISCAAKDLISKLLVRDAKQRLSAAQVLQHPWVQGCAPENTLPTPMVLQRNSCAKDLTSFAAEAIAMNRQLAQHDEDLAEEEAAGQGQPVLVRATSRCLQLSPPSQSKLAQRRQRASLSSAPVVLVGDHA
Sequence of MAP kinase-activated protein kinase 3 (Q16644 whole entry): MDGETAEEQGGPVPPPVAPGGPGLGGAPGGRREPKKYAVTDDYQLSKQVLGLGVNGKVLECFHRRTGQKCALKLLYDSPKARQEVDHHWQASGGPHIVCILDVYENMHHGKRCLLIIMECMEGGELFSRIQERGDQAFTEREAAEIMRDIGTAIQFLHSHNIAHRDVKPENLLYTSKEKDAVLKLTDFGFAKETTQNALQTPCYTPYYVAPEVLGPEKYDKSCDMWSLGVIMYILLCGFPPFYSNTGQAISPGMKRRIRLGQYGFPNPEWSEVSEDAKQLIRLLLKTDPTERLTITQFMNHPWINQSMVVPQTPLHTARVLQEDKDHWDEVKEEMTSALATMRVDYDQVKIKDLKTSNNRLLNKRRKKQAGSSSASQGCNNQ

IC50 [1]: 1400 nM
IC50 [2]: 90 nM
IC50 [3]: 10300 nM
IC50 [4]: 148 nM
IC50 [5]: > 1000 nM
IC50 [6]: 1600 nM
IC50 [7]: 53 nM
IC50 [8]: 70 nM
concentration at 5.5 h [9]: 1.4 µM
Cmax [10]: 11 µM
IC50 [11]: 590 nM
Compound: Cc1ccc(-c2ccc3c(ccc4sc5c(c43)NC[C@@H](C)NC5=O)n2)cn1
ED50 (Rattus norvegicus): 6.9 mg/kg
ED80 (Rattus norvegicus): 19 mg/kg
